The target of the test is cAMP and cAMP-inhibited cGMP 3',5'-cyclic phosphodiesterase 10A (Homo sapiens, UniProt Q9Y233). In words: Inhibition of human full length PDE10A2 expressed in African green monkey COS7 cells using [3H]cGMP as substrate preincubated for 30 mins followed by substrate addition measured after 60 mins by scintillation proximity assay. The test is classed as cell-based, COS-7. In outline: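 Full-length human PDE10A2 from transfected COS-7 cells, held at -70 °C. [³H]cGMP added, 60 min at rt, stopped with yttrium SPA beads containing ZnSO₄. Counted after ≥120 min settling. Inhibition set against DMSO (0%) and 10 µM papaverine (100%) wells. Duplicate or triplicate.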
Chain of cAMP and cAMP-inhibited cGMP 3',5'-cyclic phosphodiesterase 10A (Q9Y233 whole entry): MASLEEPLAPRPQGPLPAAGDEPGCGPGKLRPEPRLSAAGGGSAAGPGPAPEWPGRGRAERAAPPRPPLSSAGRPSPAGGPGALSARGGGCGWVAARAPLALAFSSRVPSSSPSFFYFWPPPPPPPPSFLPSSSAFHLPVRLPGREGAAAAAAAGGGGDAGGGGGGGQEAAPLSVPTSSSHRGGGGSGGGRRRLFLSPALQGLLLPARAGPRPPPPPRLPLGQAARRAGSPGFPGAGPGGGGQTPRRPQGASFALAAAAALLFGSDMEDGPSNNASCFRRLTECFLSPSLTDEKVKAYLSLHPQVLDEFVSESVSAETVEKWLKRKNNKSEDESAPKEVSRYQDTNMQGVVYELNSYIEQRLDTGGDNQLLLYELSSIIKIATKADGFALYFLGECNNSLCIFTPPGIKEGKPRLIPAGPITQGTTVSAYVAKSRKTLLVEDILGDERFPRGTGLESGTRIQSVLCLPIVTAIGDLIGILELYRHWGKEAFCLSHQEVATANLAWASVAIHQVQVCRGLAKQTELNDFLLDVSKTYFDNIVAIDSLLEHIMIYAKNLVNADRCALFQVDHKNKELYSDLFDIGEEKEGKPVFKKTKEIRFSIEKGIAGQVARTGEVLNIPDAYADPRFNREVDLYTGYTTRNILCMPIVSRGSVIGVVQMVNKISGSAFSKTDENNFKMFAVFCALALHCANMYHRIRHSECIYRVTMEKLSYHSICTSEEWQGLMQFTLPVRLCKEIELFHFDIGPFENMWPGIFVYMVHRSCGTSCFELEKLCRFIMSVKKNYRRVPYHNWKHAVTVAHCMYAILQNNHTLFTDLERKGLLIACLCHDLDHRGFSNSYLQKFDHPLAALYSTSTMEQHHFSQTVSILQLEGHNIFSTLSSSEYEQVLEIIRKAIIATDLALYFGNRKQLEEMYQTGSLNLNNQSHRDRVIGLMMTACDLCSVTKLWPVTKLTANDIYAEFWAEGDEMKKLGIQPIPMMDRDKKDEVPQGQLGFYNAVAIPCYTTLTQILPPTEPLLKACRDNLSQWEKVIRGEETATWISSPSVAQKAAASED
In general terms: In a scintillation proximity assay essentially only radioactivity close to the scintillant gives light.
The IC50 is the concentration that gives 50% inhibition. The compound `COc1cn(CC2CC2)nc(-c2ccnn2-c2ccccc2)c1=O` registered an IC50 of 170 nM.

`COc1cn(C)nc(-c2ccnn2-c2ccccc2)c1=O` yielded an IC50 of 1000 nM.

For the compound `Cn1c(COc2cn(CC3CC3)nc(-c3ccnn3-c3ccccc3)c2=O)nc2ccccc21`, the midpoint of inhibition, the IC50, lay at 2800 nM.

`Cn1c(CCOc2cn(CC3CC3)nc(-c3ccnn3-c3ccccc3)c2=O)nc2ccccc21` registered an IC50 of 25 nM.

In the case of `COc1cn(-c2ccccc2)nc(-c2ccnn2C)c1=O`, the half-inhibitory concentration (IC50) was 2400 nM.

As for `Cn1c(OCCOc2cn(CC3CC3)nc(-c3ccnn3-c3ccccc3)c2=O)nc2ccccc21`, inhibition was half-maximal at 4.1 nM (IC50).

As for `Cn1c(CCCOc2cn(CC3CC3)nc(-c3ccnn3-c3ccccc3)c2=O)nc2ccccc21`, it took 0.81 nM to reach half-maximal inhibition (IC50).

Compound `O=c1c(OCCN2CCn3c2nc2ccccc23)cn(CC2CC2)nc1-c1ccnn1-c1ccccc1` returned an IC50 of 0.76 nM.

In turn, `COc1cn(C2CC2)nc(-c2ccnn2-c2ccccc2)c1=O` registered an IC50 of 130 nM.

As for `COc1cn(CC(F)(F)F)nc(-c2ccnn2-c2ccccc2)c1=O`, 550 nM corresponded to half-maximal inhibition (IC50).

Turning to `Cn1c(CCCCOc2cn(CC3CC3)nc(-c3ccnn3-c3ccccc3)c2=O)nc2ccccc21`, the IC50 came to 760 nM.

Values taken from ChEMBL document CHEMBL3813640, “Design and synthesis of potent and selective pyridazin-4(1H)-one-based PDE10A inhibitors interacting with Tyr683 in the PDE10A selectivity pocket” (Bioorg Med Chem, 2016).
